# Laboratory results published in ChEMBL document CHEMBL1649165, “Activity profile in vitro of micafungin against Spanish clinical isolates of common and emerging species of yeasts and molds” (2009).
# *1 amine or outer side, *2 acyl side, *3 side chain or, on linkers, in order; H or OH if unused. Where a SMILES comes first, the peptide text is derived from it. Bridges are numbered along the chain shown (N, C = ends). [ ]: non-standard residue; d: D form. The star is where a group is joined. hTyr(3S-OH,4S-OH,3'-OSO3H) = N[C@H](C(=O)O)[C@H](O)[C@@H](O)c1ccc(O)c(OS(=O)(=O)O)c1; Orn(4R-OH,5R-OH) = O=C([C@H](C[C@@H](O)[C@@H](O)N[*:3])N[*:1])[*:2]; Pro(3S-OH,4S-Me) = C[C@H]1CN[C@H](C(=O)O)[C@H]1O; X1 = CCCCCOc1ccc(-c2cc(-c3ccc(C(=O)*)cc3)no2)cc1; Gln(3R-OH) = NC(=O)C[C@@H](O)[C@H](N)C(=O)O; Hyp = O=C(O)[C@@H]1C[C@@H](O)CN1
# Key:
# Assay type in all cases: functional
# Trichosporon dermatis = experiment: Antimicrobial activity against Trichosporon dermatis by broth microdilution method; settings: Cutaneotrichosporon dermatis
# Summary of the method: (§1)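 Nonfermentative yeast clinical isolates (Rhodotorula, Trichosporon) tested by broth microdilution. The EUCAST yeast recommendations were followed strictly, with one minor modification to improve growth. MIC was read as the endpoint.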
# Mucor = experiment: Antimicrobial activity against Mucor spp.by broth microdilution method
# Summary of the method: (§2)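 Filamentous fungus clinical isolates tested by the AFST-EUCAST reference broth microdilution method for moulds. For echinocandins, the endpoint was the minimum effective concentration: the lowest drug concentration giving aberrant hyphal growth, read with an inverted microscope.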
# Aspergillus niger = experiment: Antimicrobial activity against Aspergillus niger by broth microdilution method
# Summary of the method: (§3)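 Clinical mould isolates, tested by broth microdilution using the AFST-EUCAST reference method for filamentous fungi. For echinocandins, the endpoint was the minimum effective concentration: the lowest drug concentration giving aberrant hyphal growth, read with an inverted microscope.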
# [1] = test system: Scopulariopsis brevicaulis; experiment: Antimicrobial activity against Scopulariopsis brevicaulis by broth microdilution method; summary of the method: as §2
# Fusarium verticillioides = experiment: Antimicrobial activity against Fusarium verticillioides by broth microdilution method; summary of the method: as §2
# [Candida] intermedia = Antimicrobial activity against Candida intermedia by broth microdilution method; settings: Sungouiella intermedia
# Summary of the method: (§4)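 Clinical isolates from human patients, tested by broth microdilution using the AFST-EUCAST reference procedure for fermentative yeasts. The MIC was read per that reference method.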
# Aspergillus terreus = experiment: Antimicrobial activity against Aspergillus terreus by broth microdilution method; summary of the method: as §3
# [Candida] zeylanoides = Antimicrobial activity against Candida zeylanoides by broth microdilution method; settings: Dujonia zeylanoides; summary of the method: as §4
# Pichia norvegensis = experiment: Antimicrobial activity against Candida norvegensis by broth microdilution method; summary of the method: as §4
# Phialemonium curvatum = experiment: Antimicrobial activity against Phialemonium curvatum by broth microdilution method; settings: Thyridium curvatum; summary of the method: as §2
# Beauveria bassiana = experiment: Antimicrobial activity against Beauveria bassiana by broth microdilution method; summary of the method: as §3
# Yarrowia lipolytica = experiment: Antimicrobial activity against Yarrowia lipolytica by broth microdilution method
# Aspergillus versicolor = experiment: Antimicrobial activity against Aspergillus versicolor by broth microdilution method; summary of the method: as §3
# Hortaea werneckii = experiment: Antimicrobial activity against Hortaea werneckii by broth microdilution method
# Rhizomucor = experiment: Antimicrobial activity against Rhizomucor spp.by broth microdilution method; summary of the method: as §2
# Rhodotorula mucilaginosa = experiment: Antimicrobial activity against Rhodotorula mucilaginosa by broth microdilution method; summary of the method: as §1
# Paecilomyces lilacinus = experiment: Antimicrobial activity against Paecilomyces lilacinus by broth microdilution method; settings: Purpureocillium lilacinum; summary of the method: as §2
# Aspergillus glaucus = experiment: Antimicrobial activity against Aspergillus glaucus by broth microdilution method; summary of the method: as §3
# Trichosporon domesticum = experiment: Antimicrobial activity against Trichosporon mycotoxinivorans by broth microdilution method; settings: Apiotrichum domesticum
# Summary of the method: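 Spanish human clinical isolates were tested as nonfermentative yeasts by broth microdilution. The method strictly followed the EUCAST recommendations, with a minor modification to improve growth, and the read-out was the MIC.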
# Rhodotorula glutinis = experiment: Antimicrobial activity against Rhodotorula glutinis by broth microdilution method; summary of the method: as §1
# Fennellia nivea = experiment: Antimicrobial activity against Aspergillus niveus by broth microdilution method; summary of the method: as §3
# Kluyveromyces marxianus = experiment: Antimicrobial activity against Candida kefyr by broth microdilution method; summary of the method: as §4
# Aspergillus nidulans = experiment: Antimicrobial activity against Aspergillus nidulans by broth microdilution method; summary of the method: as §3
# Scedosporium apiospermum = experiment: Antimicrobial activity against Scedosporium apiospermum by broth microdilution method; summary of the method: as §2
# Candida tropicalis = experiment: Antimicrobial activity against Candida tropicalis by broth microdilution method; summary of the method: as §4
# Penicillium = experiment: Antimicrobial activity against Penicillium spp. by broth microdilution method; summary of the method: as §2
# Trichoderma = experiment: Antimicrobial activity against Trichoderma spp. by broth microdilution method; summary of the method: as §2
# Aspergillus ochraceus = experiment: Antimicrobial activity against Aspergillus ochraceus by broth microdilution method; summary of the method: as §3
# Lewia infectoria = experiment: Antimicrobial activity against Alternaria infectoria by broth microdilution method; summary of the method: as §3
# Fusarium oxysporum = experiment: Antimicrobial activity against Fusarium oxysporum by broth microdilution method; summary of the method: as §3
# Exophiala dermatitidis = experiment: Antimicrobial activity against Exophiala dermatitidis by broth microdilution method
# Aureobasidium pullulans = experiment: Antimicrobial activity against Aureobasidium pullulans by broth microdilution method
# Lecythophora hoffmannii = experiment: Antimicrobial activity against Lecythophora hoffmannii by broth microdilution method; settings: Coniochaeta hoffmannii; summary of the method: as §2
# Trichosporon = experiment: Antimicrobial activity against Trichosporon spp. by broth microdilution method; summary of the method: as §1
# Saksenaea vasiformis = experiment: Antimicrobial activity against Saksenaea vasiformis by broth microdilution method; summary of the method: as §2
# Candida albicans = experiment: Antimicrobial activity against Candida albicans by broth microdilution method; summary of the method: as §4
# Fusarium proliferatum = experiment: Antimicrobial activity against Fusarium proliferatum by broth microdilution method; summary of the method: as §3
# Aspergillus sydowii = experiment: Antimicrobial activity against Aspergillus sydowii by broth microdilution method; summary of the method: as §3
# Saccharomyces cerevisiae = experiment: Antimicrobial activity against Saccharomyces cerevisiae by broth microdilution method
# Wickerhamomyces anomalus = experiment: Antimicrobial activity against Candida pelliculosa by broth microdilution method; settings: Hansenula anomala; summary of the method: as §4
# Aspergillus flavus = experiment: Antimicrobial activity against Aspergillus flavus by broth microdilution method; summary of the method: as §3
# Candida metapsilosis = experiment: Antimicrobial activity against Candida metapsilosis by broth microdilution method; settings: Lodderomyces metapsilosis; summary of the method: as §4
# [2] = Antimicrobial activity against Rhizopus microsporus by broth microdilution method; summary of the method: as §2
# Alternaria alternata = experiment: Antimicrobial activity against Alternaria alternata by broth microdilution method; summary of the method: as §3
# Nakaseomyces glabratus = experiment: Antimicrobial activity against Candida glabrata by broth microdilution method; summary of the method: as §4
structure (smiles),measurement,setting,value
"CCCCCOc1ccc(-c2cc(-c3ccc(C(=O)N[C@H]4C[C@@H](O)[C@@H](O)NC(=O)[C@@H]5[C@@H](O)[C@@H](C)CN5C(=O)[C@H]([C@H](O)CC(N)=O)NC(=O)[C@H]([C@H](O)[C@@H](O)c5ccc(O)c(OS(=O)(=O)O)c5)NC(=O)[C@@H]5C[C@@H](O)CN5C(=O)[C@H]([C@@H](C)O)NC4=O)cc3)no2)cc1 [MICAFUNGIN] (X1-[Orn(4R-OH,5R-OH)]T[Hyp][hTyr(3S-OH,4S-OH,3'-OSO3H)][Gln(3R-OH)][Pro(3S-OH,4S-Me)]; lactam 1-C)",MIC50,Trichosporon dermatis,> 16 µg/mL
same,MIC90,Trichosporon dermatis,> 16 µg/mL
same,MIC50,Mucor,> 16 µg/mL
same,MIC90,Mucor,> 16 µg/mL
same,MIC50,Aspergillus niger,0.03 µg/mL
same,MIC90,Aspergillus niger,0.06 µg/mL
same,MIC50,[1],> 16 µg/mL
same,MIC90,[1],> 16 µg/mL
same,MIC50,Fusarium verticillioides,> 16 µg/mL
same,MIC90,Fusarium verticillioides,> 16 µg/mL
same,MIC50,[Candida] intermedia,0.03 µg/mL
same,MIC90,[Candida] intermedia,0.12 µg/mL
same,MIC50,Aspergillus terreus,0.03 µg/mL
same,MIC90,Aspergillus terreus,0.03 µg/mL
same,MIC50,[Candida] zeylanoides,0.03 µg/mL
same,MIC90,[Candida] zeylanoides,0.12 µg/mL
same,MIC50,Pichia norvegensis,0.03 µg/mL
same,MIC90,Pichia norvegensis,0.12 µg/mL
same,MIC50,Phialemonium curvatum,> 16 µg/mL
same,MIC90,Phialemonium curvatum,> 16 µg/mL
same,MIC50,Beauveria bassiana,> 16 µg/mL
same,MIC90,Beauveria bassiana,> 16 µg/mL
same,MIC50,Yarrowia lipolytica,0.03 µg/mL
same,MIC90,Yarrowia lipolytica,1 µg/mL
same,MIC50,Aspergillus versicolor,0.03 µg/mL
same,MIC90,Aspergillus versicolor,0.06 µg/mL
same,MIC50,Hortaea werneckii,0.03 µg/mL
same,MIC90,Hortaea werneckii,0.06 µg/mL
same,MIC50,Rhizomucor,> 16 µg/mL
same,MIC90,Rhizomucor,> 16 µg/mL
same,MIC50,Rhodotorula mucilaginosa,> 16 µg/mL
same,MIC90,Rhodotorula mucilaginosa,> 16 µg/mL
same,MIC50,Paecilomyces lilacinus,> 16 µg/mL
same,MIC90,Paecilomyces lilacinus,> 16 µg/mL
same,MIC50,Aspergillus glaucus,0.06 µg/mL
same,MIC90,Aspergillus glaucus,0.25 µg/mL
same,MIC50,Trichosporon domesticum,> 16 µg/mL
same,MIC90,Trichosporon domesticum,> 16 µg/mL
same,MIC50,Rhodotorula glutinis,> 16 µg/mL
same,MIC90,Rhodotorula glutinis,> 16 µg/mL
same,MIC50,Fennellia nivea,0.06 µg/mL
same,MIC90,Fennellia nivea,0.25 µg/mL
same,MIC50,Kluyveromyces marxianus,0.03 µg/mL
same,MIC90,Kluyveromyces marxianus,0.03 µg/mL
same,MIC50,Aspergillus nidulans,0.03 µg/mL
same,MIC90,Aspergillus nidulans,> 16 µg/mL
same,MIC50,Scedosporium apiospermum,0.03 µg/mL
same,MIC90,Scedosporium apiospermum,> 16 µg/mL
same,MIC50,Candida tropicalis,0.03 µg/mL
same,MIC90,Candida tropicalis,0.03 µg/mL
same,MIC50,Penicillium,0.03 µg/mL
same,MIC90,Penicillium,0.06 µg/mL
same,MIC50,Trichoderma,> 16 µg/mL
same,MIC90,Trichoderma,> 16 µg/mL
same,MIC50,Aspergillus ochraceus,0.06 µg/mL
same,MIC90,Aspergillus ochraceus,0.25 µg/mL
same,MIC50,Lewia infectoria,> 16 µg/mL
same,MIC90,Lewia infectoria,> 16 µg/mL
same,MIC50,Fusarium oxysporum,> 16 µg/mL
same,MIC90,Fusarium oxysporum,> 16 µg/mL
same,MIC50,Exophiala dermatitidis,0.03 µg/mL
same,MIC90,Exophiala dermatitidis,0.06 µg/mL
same,MIC50,Aureobasidium pullulans,0.03 µg/mL
same,MIC90,Aureobasidium pullulans,0.06 µg/mL
same,MIC50,Lecythophora hoffmannii,0.03 µg/mL
same,MIC90,Lecythophora hoffmannii,0.06 µg/mL
same,MIC50,Trichosporon,> 16 µg/mL
same,MIC90,Trichosporon,> 16 µg/mL
same,MIC50,Saksenaea vasiformis,> 16 µg/mL
same,MIC90,Saksenaea vasiformis,> 16 µg/mL
same,MIC50,Candida albicans,0.03 µg/mL
same,MIC90,Candida albicans,0.03 µg/mL
same,MIC50,Fusarium proliferatum,> 16 µg/mL
same,MIC90,Fusarium proliferatum,> 16 µg/mL
same,MIC50,Aspergillus sydowii,0.03 µg/mL
same,MIC90,Aspergillus sydowii,0.03 µg/mL
same,MIC50,Saccharomyces cerevisiae,0.03 µg/mL
same,MIC90,Saccharomyces cerevisiae,0.06 µg/mL
same,MIC50,Wickerhamomyces anomalus,0.03 µg/mL
same,MIC90,Wickerhamomyces anomalus,0.12 µg/mL
same,MIC50,Aspergillus flavus,> 16 µg/mL
same,MIC90,Aspergillus flavus,> 16 µg/mL
same,MIC50,Candida metapsilosis,0.03 µg/mL
same,MIC90,Candida metapsilosis,0.12 µg/mL
same,MIC50,[2],> 16 µg/mL
same,MIC90,[2],> 16 µg/mL
same,MIC50,Alternaria alternata,0.25 µg/mL
same,MIC90,Alternaria alternata,> 16 µg/mL
same,MIC50,Nakaseomyces glabratus,0.03 µg/mL
same,MIC90,Nakaseomyces glabratus,0.03 µg/mL
